Data published in ChEMBL document CHEMBL4765449, “Synthesis, biological evaluation and toxicity of novel tetrandrine analogues” (Eur J Med Chem, 2020).
Active and inactive are the calls of the source. The calls are words filed in the database; no cut-off is given here.

How the values were obtained:
HepaRG [1] = experiment: Cytotoxicity against human HepaRG cells overexpressing EGFP-CYP3A4 assessed as reduction in cell viability at 10 uM measured after 24 hrs by propidium iodide staining based flow cytometry; format: ADME
In short: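 HepaRG cells, differentiated, transiently transfected with pcDNA3-CYP3A4-EGFP or empty vector 16 h before stimulation; 10 μM compound for 24 h. Propidium iodide (5 μg/mL in PBS) staining, flow cytometry without FSC/SSC gating; specific cell death = % dead (treated) − % dead (control). Three independent experiments.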

HepaRG [2] = experiment: Cytotoxicity against human HepaRG cells assessed as reduction in cell viability at 10 uM measured after 24 hrs by Celltiter-blue cell viability assay; format: cell-based
In short: (§1)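 Differentiated HepaRG cells (Maintenance/Metabolism medium) exposed 24 h to 10 or 20 μM compound; viability by CellTiter-Blue, normalized to vehicle control. Means ± SEM of three independent experiments.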

HepaRG [3] = experiment: Cytotoxicity against human HepaRG cells assessed as reduction in cell viability at 20 uM measured after 24 hrs by Celltiter-blue cell viability assay; format: cell-based; in short: as §1
HepG2 [4] = experiment: Induction of mitochondrial membrane disruption in human HepG2 cells at 5 uM measured after 24 hrs by JC-1 dye based flow cytometric analysis; format: functional, cell-based
In short: (§2)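 Cells (HepG2 adhered overnight; VCR-R CEM seeded 4 h before) treated with DMSO or 5 μM for 24 h; JC-1 (1 μg/mL) 1 h before harvest, PBS wash, flow cytometry; green shift read as loss of ΔΨm. CCCP (100 μM, 1 h) positive control; elacridar (5 μM) present for CEM staining.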

CCRF-CEM [5] = experiment: Induction of mitochondrial membrane disruption in vincristine-resistant human CEM cells at 5 uM measured after 24 hrs by JC-1 dye based flow cytometric analysis; format: functional, cell-based; in short: as §2
HepG2 [6] = experiment: Cytotoxicity against human HepG2 cells overexpressing EGFP-CYP3A4 assessed as reduction in cell viability at 15 uM measured after 24 hrs by propidium iodide staining based flow cytometry; format: functional
In short: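 HepG2 stably transfected (G418 0.5 mg/mL, four weeks; plasmid confirmed by PCR) with pcDNA3-CYP3A4-EGFP or empty vector, 0.1 × 10^6 per well, adhered overnight; 15 μM compound 24 h. Propidium iodide staining and flow cytometry; specific cell death relative to control. Three independent experiments.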

CEM [7] = experiment: Inhibition of P-gp in vincristine-resistant human CEM cells at 0.1 to 1 uM using calcein-AM as substrate preincubated for 30 mins followed by compound washout and subsequent substrate addition measured after 60 mins by flow cytometric analysis; format: cell-based; conditions: dose 0.1-1 µM
HepG2 [8] = experiment: Induction of apoptosis in human HepG2 cells assessed as increase in PARP cleavage at 5 uM measured after 24 hrs by Western blot analysis; format: functional, cell-based
In short: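 HepG2, 0.5 × 10^6 per well, adhered overnight, then DMSO or 5 μM compound; RIPA lysates immunoblotted by SDS-PAGE/PVDF with chemiluminescent detection.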

CCRF-CEM [9] = experiment: Effect on P-gp expression in vincristine-resistant human CEM cells at 1 uM measured after 1.5 hrs by immunostaining based flow cytometry; format: functional, cell-based
In short: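 VCR-R CEM, 2 × 10^4 cells, 1 μM compound 1.5 h at 37 °C; washed in ice-cold 1% BSA/PBS, stained 30 min at 4 °C in dark with FITC anti-human P-gp, isotype control for background; flow cytometry, gMFI normalized to DMSO. Three independent experiments.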

CEM [10] = experiment: Effect on AKT phosphorylation at Ser473 residue in vincristine-resistant human CEM cells at 5 uM measured after 24 hrs by Western blot analysis; format: cell-based
In short: (§3)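 VCR-R CEM cells, 2 × 10^6 per well, seeded 4 h before 5 μM compound or DMSO for 24 h; RIPA lysis, SDS-PAGE, PVDF blotting, chemiluminescence. Probed for p-Akt (Ser473), total Akt, PARP, Bcl-xL, Mcl-1; stain-free total protein as loading control.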

CCRF-CEM [11] = experiment: Effect on Bcl-XL expression in vincristine-resistant human CEM cells at 5 uM measured after 24 hrs by Western blot analysis; format: functional, cell-based; in short: as §3
CCRF-CEM [12] = experiment: Effect on MCL1 expression in vincristine-resistant human CEM cells at 5 uM measured after 24 hrs by Western blot analysis; format: functional, cell-based; in short: as §3
CEM [13] = experiment: Inhibition of P-gp in vincristine-resistant human CEM cells assessed as potentiation of vincristine-induced apoptosis 1 uM measured after 48 hrs by propidium iodide staining based flow cytometry; format: cell-based
In short: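 VCR-R CEM, 0.125 × 10^6 per well, rested 4 h, then incubated 48 h with increasing vincristine with or without 1 μM compound; apoptosis by propidium iodide staining and flow cytometry. Three independent experiments.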

CCRF-CEM [14] = experiment: Induction of apoptosis in vincristine-resistant human CEM cells assessed as increase in PARP cleavage at 5 uM measured after 24 hrs by Western blot analysis; format: functional, cell-based; in short: as §3
HUVEC = experiment: Cytotoxicity against HUVEC assessed as reduction in cell viability at 1 to 10 uM measured after 24 hrs by Celltiter-blue cell viability assay; format: cell-based; conditions: human, dose 1-10 µM
In short: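 HUVECs seeded, adhered overnight, exposed 24 h to 1, 5 and 10 μM; CellTiter-Blue viability normalized to vehicle control; three independent experiments.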

[15] = Cytotoxicity against human PBMC assessed as reduction in cell viability at 1 to 10 uM measured after 48 hrs by propidium iodide staining based flow cytometry

Structure (SMILES) | Activity (HepaRG [1]) | Activity (HepaRG [2]) | Activity (HepaRG [3]) | Activity (HepG2 [4]) | Activity (CCRF-CEM [5]) | Activity (HepG2 [6]) | inhibition (CEM [7]) | Activity (HepG2 [8]) | Activity (CCRF-CEM [9]) | Activity (CEM [10]) | Activity (CCRF-CEM [11]) | Activity (CCRF-CEM [12]) | inhibition (CEM [13]) | Activity (CCRF-CEM [14]) | Activity (HUVEC) | Activity [15]
COc1cc2c3cc1Oc1c(OC)c(OC)cc4c1C(CCCCOc1ccc(cc1)CC3N(C)CC2)N(C)CC4 (racemic) [listing 1 of 2 here] | Toxic |  |  |  |  |  |  |  |  |  |  |  |  |  |  | 
COc1cc2c3cc1Oc1c(OC)c(OC)cc4c1C(CCCCOc1ccc(cc1)CC3N(C)CC2)N(C)CC4 (single isomer, unassigned; diastereomer 2) [listing 1 of 2 here] |  | Toxic | Toxic |  |  |  |  |  |  |  |  |  |  |  |  | 
COc1cc2c3cc1Oc1c(OC)c(OC)cc4c1C(Cc1cccc(c1)Oc1ccc(cc1)CC3N(C)CC2)N(C)CC4 (racemic; form 2) [listing 1 of 2 here] |  |  |  | inactive | Active | Active | Active | inactive | inactive | inactive | inactive | inactive | Active |  |  | 
COc1cc2c3cc1Oc1c(OC)c(OC)cc4c1C(Cc1cc(cs1)Oc1ccc(cc1)CC3N(C)CC2)N(C)CC4 (racemic; form 2) [listing 1 of 2 here] | Toxic | Toxic | Toxic |  |  |  |  |  |  |  |  |  |  |  |  | 
COc1cc2c3cc1Oc1c(OC)c(OC)cc4c1C(Cc1cccc(c1)Oc1ccc(cc1)CC3N(C)CC2)N(C)CC4 (racemic; form 1) [listing 1 of 2 here] |  |  |  | inactive | inactive | Active | Active | inactive | inactive | inactive | inactive | inactive | Active | Active |  | 
COc1cc2c3cc1Oc1c(OC)c(OC)cc4c1C(CCCCOc1ccc(cc1)CC3N(C)CC2)N(C)CC4 (racemic) [listing 2 of 2 here] |  |  |  | inactive | inactive | Active | inactive | inactive | inactive | inactive | inactive | inactive | inactive |  |  | 
COc1cc2c3cc1Oc1c(OC)c(OC)cc4c1C(Cc1ccc(Cl)c(c1)Oc1ccc(cc1)CC3N(C)CC2)N(C)CC4 (racemic) [listing 1 of 2 here] | Toxic |  |  |  |  |  |  |  |  |  |  |  |  |  |  | 
COc1cc2c3cc1Oc1c(OC)c(OC)cc4c1C(Cc1cccc(c1)Oc1ccc(cc1)CC3N(C)CC2)N(C)CC4 (racemic; form 1) [listing 2 of 2 here] |  | Toxic |  |  |  |  |  |  |  |  |  |  |  |  |  | 
COc1cc2c3cc1Oc1c(OC)c(OC)cc4c1C(Cc1cccc(c1)Oc1ccc(cc1)CC3N(C)CC2)N(C)CC4 (racemic; form 2) [listing 2 of 2 here] | Toxic |  | Toxic |  |  |  |  |  |  |  |  |  |  |  |  | 
COc1cc2c3cc1Oc1c(OC)c(OC)cc4c1C(Cc1ccc(Cl)c(c1)Oc1ccc(cc1)CC3N(C)CC2)N(C)CC4 (racemic) [listing 2 of 2 here] |  |  |  | inactive | inactive | Active | Active | inactive | inactive | inactive | inactive | inactive | Active |  |  | 
COc1cc2c3cc1Oc1c(OC)c(OC)cc4c1C(Cc1ccc(OC(F)(F)F)c(c1)Oc1ccc(cc1)CC3N(C)CC2)N(C)CC4 (racemic; form 1) [listing 1 of 2 here] |  |  |  | inactive | Active | Active | Active | inactive | inactive | inactive | inactive | inactive | Active | Active |  | 
COc1cc2c3cc1Oc1c(OC)c(OC)cc4c1C(Cc1cc(cs1)Oc1ccc(cc1)CC3N(C)CC2)N(C)CC4 (racemic; form 1) |  |  |  |  |  |  |  |  |  |  |  |  |  |  | Toxic | Toxic
COc1cc2c3cc1Oc1c(OC)c(OC)cc4c1C(Cc1ccc(Cl)c(c1)Oc1ccc(cc1)CC3N(C)CC2)N(C)CC4 (mixture of isomers) |  |  |  | inactive | Active | Active | Active | inactive | inactive | inactive | inactive | inactive | Active | Active |  | 
COc1cc2c3cc1Oc1c(OC)c(OC)cc4c1C(Cc1ccc(OC(F)(F)F)c(c1)Oc1ccc(cc1)CC3N(C)CC2)N(C)CC4 (racemic; form 2) | Toxic |  |  |  |  |  |  |  |  |  |  |  |  |  |  | 
COc1cc2c3cc1Oc1c(OC)c(OC)cc4c1C(Cc1ccc(OC(F)(F)F)c(c1)Oc1ccc(cc1)CC3N(C)CC2)N(C)CC4 (racemic; form 1) [listing 2 of 2 here] |  | Toxic | Toxic |  |  |  |  |  |  |  |  |  |  |  | Toxic | Toxic
COc1cc2c(cc1OC)[C@@H](Cc1ccc(Oc3cc(C[C@@H]4c5cc(OC)c(OC)cc5CCN4C)ccc3O)cc1)N(C)CC2 |  |  |  |  |  | Active |  |  |  |  |  |  |  |  |  | 
COc1cc2c3cc1Oc1c(OC)c(OC)cc4c1[C@@H](Cc1ccc(O)c(c1)Oc1ccc(cc1)C[C@@H]3N(C)CC2)N(C)CC4 |  |  |  |  |  | Active |  |  |  |  |  |  |  |  |  | 
COc1ccc2cc1Oc1ccc(cc1)C[C@H]1c3cc(c(OC)cc3CCN1C)Oc1c(OC)c(OC)cc3c1[C@H](C2)N(C)CC3 [FANCHININ] | Toxic | Toxic | Toxic | inactive | inactive | Active | Active | inactive | inactive | inactive | inactive | inactive | Active |  | Toxic | Toxic
COc1cc2c3cc1Oc1c(OC)c(OC)cc4c1C(Cc1cc(cs1)Oc1ccc(cc1)CC3N(C)CC2)N(C)CC4 (racemic; form 2) [listing 2 of 2 here] |  |  |  | inactive | inactive | Active | Active | inactive | inactive | inactive | inactive | inactive | Active |  |  | 
COc1cc2c3cc1Oc1c(OC)c(OC)cc4c1C(CCCCOc1ccc(cc1)CC3N(C)CC2)N(C)CC4 (single isomer, unassigned; diastereomer 2) [listing 2 of 2 here] |  |  |  | inactive | inactive | Active | inactive | inactive | inactive | inactive | inactive | inactive | inactive |  |  | 
